The list is not random: actives were taken first. Their share in the collection is about 1.5%.
NR2E3 ag-1: activates human NR2E3 receptor; inhibition of corepressor binding, % at 3.98 µM; Q9Y5X4; 360,000 compounds, 0.35% hits; CHO-S Gal4-NCOR/VP16-NR2E3 two-hybrid, luciferase;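 active = inhibition above the mean of all tested compounds plus 3 SD, cut at about 70% in these data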;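 also: higher means lower luciferase signal from less NR2E3 corepressor binding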
PG9 binder: small molecules binding HIV-1 gp120 antibody PG9 | 360,000 compounds, 0.43% hits | inhibition, % at 6.7 µM | TR-FRET gp120-PG9 antibody binding | AID 624416; in the data active = inhibition above about 8.5%
NR2E3 ag-2: agonists of human nuclear receptor NR2E3. Q9Y5X4. inhibition of corepressor binding, % at 4.78 µM. GST-NR2E3/biotin-RetCOR TR-FRET, 1536-well. 320,000 compounds, 0.12% hits;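 active = percent inhibition above the cutoff of mean plus 3 SD of all tested compounds, set per screening campaign, cut at about 20% in these data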
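System: GST-tagged NR2E3 plus biotinylated RetCOR corepressor; Buffer or medium: pH 7.5 Tris-based buffer; Probe or stimulus: RetCOR corepressor, biotinylated, 7 nM; Doses: compound at 4.8 µM, single dose; Schedule: 5 h incubation at 4 °C; Technique: time-resolved FRET; Evaluation: percent inhibition of TR-FRET ratio; Replication: one well per compound, singlicate testing.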
NR1D1 modulator: Rev-erb alpha (human) modulation; Rev-erbα–FITC-DNA binding, fluorescence polarization, 90 min; activity, % at 10 µM; 370,000 compounds, 0.79% hits; AID 1259318;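 active = activity above about 14%, limit read from the data; passing the limit was not always enough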
Target sequence (P20393 whole entry, looked up): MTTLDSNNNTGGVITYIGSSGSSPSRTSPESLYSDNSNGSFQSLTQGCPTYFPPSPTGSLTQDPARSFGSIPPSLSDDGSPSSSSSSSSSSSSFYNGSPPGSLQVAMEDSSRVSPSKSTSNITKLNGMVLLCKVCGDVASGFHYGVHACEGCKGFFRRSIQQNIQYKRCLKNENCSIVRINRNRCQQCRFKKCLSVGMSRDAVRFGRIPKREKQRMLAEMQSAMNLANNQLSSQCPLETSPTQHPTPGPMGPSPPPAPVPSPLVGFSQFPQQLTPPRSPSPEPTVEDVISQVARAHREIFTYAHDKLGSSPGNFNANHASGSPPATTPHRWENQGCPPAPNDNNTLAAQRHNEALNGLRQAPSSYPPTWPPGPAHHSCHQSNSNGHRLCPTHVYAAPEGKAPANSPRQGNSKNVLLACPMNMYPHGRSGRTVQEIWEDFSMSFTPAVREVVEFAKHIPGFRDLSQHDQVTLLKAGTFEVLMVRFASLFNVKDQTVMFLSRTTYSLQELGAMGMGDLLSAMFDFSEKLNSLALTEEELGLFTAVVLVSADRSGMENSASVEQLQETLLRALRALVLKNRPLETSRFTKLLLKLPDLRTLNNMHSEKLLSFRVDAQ
Rev-erbA confirm: Rev-erb alpha (human) modulation, hit confirmation; shares compounds with NR1D1 modulator; Rev-erb alpha FITC-DNA binding, fluorescence polarization, 90 min; activation, % at 25 µM; 3,000 compounds, 61% hits; AID 1259319;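 active = activation at or above a set limit, or at least 3 SD above the negative control mean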
RORg DNA counter: affects RORgamma DNA binding in a Rev-erb alpha counter-screen | purified RORgamma protein-FITC-DNA binding, fluorescence polarization | 910 compounds, 8% hits | IC50, µM | shares compounds with NR1D1 modulator | AID 1259320;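 active = Compounds whose fitted half-maximal concentration for disrupting protein-DNA binding is below 10 micromolar; the record names Rev-erb in its text, so the target is in doubt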
Large screens that a line does not name were inactive (follow-up assays come after a bar, where shown).

COC(=O)[C@]12C[C@H](CC(=O)NCc3ccc(OC)c(OC)c3)C(=O)N(Cc3ccc(Cl)cc3Cl)C1=C[C@H](C(C)(C)C)O[C@@H]2C	none (no result: NR2E3 ag-1, PG9 binder, NR2E3 ag-2)
Cc1cccc(Cl)c1NC(=O)N(C)c1ccccc1	NR1D1 modulator 15.9 (no result: NR2E3 ag-1, NR2E3 ag-2) | Rev-erbA confirm inactive
COc1ccc(Cn2c(-c3ccc(C)cc3)nc3c(c(=O)c4ccccc4n3C)c2=O)cc1	NR1D1 modulator 26.6 | Rev-erbA confirm inactive
COc1ccc(-n2c(COc3ccc(Cl)cc3)nnc2SCC(=O)c2ccc(-c3ccccc3)cc2)cc1	NR1D1 modulator 22.5 (no result: NR2E3 ag-1, PG9 binder, NR2E3 ag-2) | Rev-erbA confirm inactive
COc1ccccc1NC(=O)CSc1nnnn1-c1ccccc1OC	none
C#CCSC1=C(C#N)C(c2cccs2)C(C(=O)OCC)=C(C)N1 (stereo not given)	none
CCOC(=O)c1sc2nc(C)nc(NC3CCC(O)CC3)c2c1C (stereo not given)	NR1D1 modulator 24 | Rev-erbA confirm inactive
CCOc1ccccc1NC(=O)c1cnc2n(c1=O)CCS2	NR1D1 modulator 45.9 | Rev-erbA confirm 37.9 | RORg DNA counter inactive
Cc1c(Cc2ccc3c(c2)OCO3)sc(NC(=O)c2ccc3ccccc3c2)c1C(N)=O	NR1D1 modulator 22.7 | Rev-erbA confirm inactive
Cc1ccc(-c2nc3c(c(=O)c4ccccc4n3C)c(=O)n2-c2ccc(F)cc2)cc1	NR1D1 modulator 69.2 | Rev-erbA confirm 43.2 | RORg DNA counter 2.66
OC(c1cc(C(F)(F)F)nc2c(C(F)(F)F)cccc12)C1CCCCN1 (stereo not given)	none
O=C(OCC(=O)c1c[nH]c2ccccc12)c1cc(Br)ccc1O	NR1D1 modulator 42.5 | Rev-erbA confirm 41.4 | RORg DNA counter inactive
O=C(Nc1nnc(-c2ccccc2)o1)c1cccc(N2C(=O)CCC2=O)c1	none
Clc1nccc(N2CCN(c3ccccc3Cl)CC2)n1	none
COc1ccc(C2=NN(C(=O)CSc3nnc(C)n3C)C(c3ccco3)C2)cc1 (stereo not given)	none
Cn1c(SCC(=O)c2ccc3c(c2)NC(=O)CO3)nc2ccccc21	NR1D1 modulator 35.9 | Rev-erbA confirm 24.2
O=C1CCC[C@H]2Cc3nc4cc5c(cc4cc3C[C@]23CCCN13)OCO5	none (no result: NR2E3 ag-1, PG9 binder, NR2E3 ag-2)
CN(C)c1ccc(C=Cc2nccc3ccccc23)cc1	NR1D1 modulator 303 (no result: NR2E3 ag-2) | Rev-erbA confirm 346 | RORg DNA counter inactive
CCCCNC(=O)NCc1cnn(C)c1C	none
COc1cc2nc(-c3ccccc3)nc(N3CCCC3)c2cc1OC	NR1D1 modulator 41.6 (no result: NR2E3 ag-1, NR2E3 ag-2) | Rev-erbA confirm 24.6
CCCOc1ccc(C2C(C(=O)c3cc4ccccc4o3)=C(O)C(=O)N2c2cc(C)on2)cc1OC (stereo not given)	none
O=C1NC(=O)C(=O)N1	none
O=[N+]([O-])c1ccc2c(c1)/C(=N\O)c1ccccc1-2	none
CCc1ccc(-c2cc3c(=O)n(CC(=O)N4CCCC4)nc(C)n3n2)cc1	NR1D1 modulator 49 | Rev-erbA confirm 20
CCN(CC)C(=O)N1CCc2ccccc21	none
C[C@H]1CN(S(=O)C(C)(C)C)[C@@H](CCO)/C1=C\c1ccccc1 (stereo not given in full)	NR1D1 modulator 15.2 (no result: NR2E3 ag-2) | Rev-erbA confirm inactive
FC(F)(F)c1cc(-c2ccccn2)nc2cc(-c3ccccc3)nn12	NR1D1 modulator 45.5 | Rev-erbA confirm 23.6
CCc1ccccc1NC(=O)COC(=O)c1c(C)nsc1NC	none
Cc1cccc(CSC2=CS(=O)(=O)c3ccccc3N2)c1	none
CCN(Cc1nc2cc(Cl)ccc2c(=O)[nH]1)C(=O)c1cc2c(s1)CCCCC2	NR1D1 modulator 54.0 (no result: NR2E3 ag-2) | Rev-erbA confirm 33.9 | RORg DNA counter inactive
CC/C(=N\Nc1ccccc1[N+](=O)[O-])c1ccc(O)cc1	NR1D1 modulator 14.7 | Rev-erbA confirm inactive
COc1ccc(Cn2c(NC(=O)c3ccccc3)nc(Cc3ccccc3)c2-c2ccccc2)c(OC)c1	none (no result: NR2E3 ag-1, PG9 binder, NR2E3 ag-2)
COc1ccc(-c2ccc(-c3noc(C)n3)c(OC)n2)cc1	NR1D1 modulator 26.5 | Rev-erbA confirm inactive
CN1c2ccc(C#CC3CC3)cc2[C@@H]2[C@@H](CCN2C(=O)C2CCOCC2)[C@H]1CO	none (no result: NR2E3 ag-1, PG9 binder, NR2E3 ag-2)
Cc1nn(-c2ccc(Cl)c(Cl)c2)c(=O)c2ccccc12	NR1D1 modulator 48.2 | Rev-erbA confirm 41.1 | RORg DNA counter inactive
Cc1cc(C)nc(NC(=S)Nc2cccc(Cl)c2Cl)c1	NR1D1 modulator 63.0 | Rev-erbA confirm inactive

Source: PubChem (several laboratories)
